Assays:
[1] = biological target: Human immunodeficiency virus type 1 reverse transcriptase (Human immunodeficiency virus 1, UniProt Q72547); assay: Inhibition of wild type recombinant HIV1 reverse transcriptase p66/p51 using poly(rA)/oligo(dT)16 as template/primer measured after 40 mins by picogreen dye-based spectrofluorometric method
[2] = Selectivity index, ratio of CC50 for human MT4 cells to EC50 for antiviral activity againstHIV1 infected in human MT4 cells; assay type: toxicity, cell-based; conditions: read-out: Ratio CC50/EC50
How it was run: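 Ratio CC50/EC50, both from the same 5-day MTT run in MT-4 cells, mock-infected versus HIV-infected (100–300 CCID50) wells.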

[3] = Cytotoxicity against human MT4 cells assessed as reduction in cell viability after 5 days by MTT assay; assay type: cell-based
How it was run: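 Mock-infected MT-4 cells (6 × 10^5 cells/ml) run alongside infected wells, receiving serial 5-fold compound dilutions in triplicate. After 5 days, MTT formazan read at 540 and 690 nm, median of three wells. CC50 is the concentration lowering OD540 of mock-infected control by 50%.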

[4] = tested on: Human immunodeficiency virus 1; assay: Antiviral activity against HIV1 infected in human MT4 cells assessed as reduction in virus-induced cytopathic effect after 5 days by MTT assay; assay type: functional, organism-based; conditions: Human immunodeficiency virus 1, MT4, 120 h
How it was run: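 HIV stock at 100–300 CCID50 added to MT-4 cells (6 × 10^5 cells/ml after centrifugation of exponentially growing cells), compounds as serial 5-fold dilutions in triplicate wells. After 5 days, viability read by MTT reduction at 540 and 690 nm, median of three wells. EC50 taken as concentration reducing virus-induced cytopathic effect by 50%.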

| SMILES | IC50 [1] [µM] | selectivity ratio [2] | CC50 at 120 h [3] [µM] | EC50 [4] [µM] |
| --- | --- | --- | --- | --- |
| O=C1CSC(c2ccccc2)N1c1nnc(S)s1 (stereo unspecified) | > 100 | 13 | > 423 | 32 |
| CS(=O)(=O)c1ccc(NC(=O)CSc2nnc(N3C(=O)CSC3c3ccccc3)s2)cc1 (stereo unspecified) | 40.6 | < 1 | 130 | > 130 |
| CS(=O)(=O)c1ccc(NC(=O)CSc2nnc(N3C(=O)CSC3c3ccc(Cl)cc3)s2)cc1 (stereo unspecified) | 39.4 | < 1 | 116 | > 116 |
| O=C1CSC(c2ccccc2Cl)N1c1nnc(S)s1 (stereo unspecified) | > 100 | < 1 | 200 | > 200 |
| O=C1CSC(c2ccc(Cl)cc2)N1c1n[nH]c(=S)s1 (stereo unspecified) | > 363 | < 1 | 195 | > 195 |
| NS(=O)(=O)c1ccc(NC(=O)CSc2nnc(N3C(=O)CSC3c3ccccc3Cl)s2)cc1 (stereo unspecified) | 21.8 | – | ≥ 18.8 | > 18.8 |
| NS(=O)(=O)c1ccc(NC(=O)CSc2nnc(N3C(=O)CSC3c3cccc(Cl)c3)s2)cc1 (stereo unspecified) | 19.2 | < 1 | 118 | > 118 |
| NS(=O)(=O)c1ccc(NC(=O)CSc2nnc(N3C(=O)CSC3c3ccccc3)s2)cc1 (stereo unspecified) | 30.6 | < 1 | 99.2 | > 99.2 |
| CS(=O)(=O)c1ccc(NC(=O)CSc2nnc(N3C(=O)CSC3c3ccccc3Cl)s2)cc1 (stereo unspecified) | 11.8 | – | ≥ 173 | ≥ 173 |
| CS(=O)(=O)c1ccc(NC(=O)CSc2nnc(N3C(=O)CSC3c3cccc(Cl)c3)s2)cc1 (stereo unspecified) | 15.8 | < 1 | 113 | > 113 |
| NS(=O)(=O)c1ccc(NC(=O)CSc2nnc(N3C(=O)CSC3c3ccc(Cl)cc3)s2)cc1 (stereo unspecified) | 72 | – | ≥ 222 | ≥ 225 |
| Cc1ccnc2c1NC(=O)c1cccnc1N2C1CC1 [NEVIRAPINE] | – | – | > 15 | – |
| O=C1CSC(c2cccc(Cl)c2)N1c1nnc(S)s1 (stereo unspecified) | > 100 | < 1 | 238 | > 238 |

Source: ChEMBL document CHEMBL4616638, “Inhibition of HIV-1 RT activity by a new series of 3-(1,3,4-thiadiazol-2-yl)thiazolidin-4-one derivatives” (Bioorg Med Chem, 2020)
